Data reported in ChEMBL document CHEMBL4837254, “Discovery of Investigational Drug CT1812, an Antagonist of the Sigma-2 Receptor Complex for Alzheimer's Disease” (ACS Med Chem Lett, 2021).
One block for each compound: values may come before it. The source made the active and inactive calls. No cut-off for these calls is given here.

Assays:
[1] = Ratio of drug level in brain to plasma measured after 24 hrs; format: ADME, cell-free; conditions: brain and plasma, read-out: BPR
[2] = Ratio of AUC in Brain to AUC in plasma; format: ADME, cell-free; conditions: brain and plasma; read-out: Ratio AUC
[3] = tested on: N2a; experiment: Anti-synaptotoxic activity against mouse Neuro-2a cells assessed as inhibition of amyloid beta (1 to 42)-induced cytotoxicity by MTT-based Trafficking assay; format: functional
[4] = Half life in mouse liver microsomes; format: ADME, Microsome
[5] = biological target: Voltage-gated inwardly rectifying potassium channel KCNH2 (Homo sapiens, UniProt Q12809)
Voltage-gated inwardly rectifying potassium channel KCNH2, sequence (Q12809 whole entry): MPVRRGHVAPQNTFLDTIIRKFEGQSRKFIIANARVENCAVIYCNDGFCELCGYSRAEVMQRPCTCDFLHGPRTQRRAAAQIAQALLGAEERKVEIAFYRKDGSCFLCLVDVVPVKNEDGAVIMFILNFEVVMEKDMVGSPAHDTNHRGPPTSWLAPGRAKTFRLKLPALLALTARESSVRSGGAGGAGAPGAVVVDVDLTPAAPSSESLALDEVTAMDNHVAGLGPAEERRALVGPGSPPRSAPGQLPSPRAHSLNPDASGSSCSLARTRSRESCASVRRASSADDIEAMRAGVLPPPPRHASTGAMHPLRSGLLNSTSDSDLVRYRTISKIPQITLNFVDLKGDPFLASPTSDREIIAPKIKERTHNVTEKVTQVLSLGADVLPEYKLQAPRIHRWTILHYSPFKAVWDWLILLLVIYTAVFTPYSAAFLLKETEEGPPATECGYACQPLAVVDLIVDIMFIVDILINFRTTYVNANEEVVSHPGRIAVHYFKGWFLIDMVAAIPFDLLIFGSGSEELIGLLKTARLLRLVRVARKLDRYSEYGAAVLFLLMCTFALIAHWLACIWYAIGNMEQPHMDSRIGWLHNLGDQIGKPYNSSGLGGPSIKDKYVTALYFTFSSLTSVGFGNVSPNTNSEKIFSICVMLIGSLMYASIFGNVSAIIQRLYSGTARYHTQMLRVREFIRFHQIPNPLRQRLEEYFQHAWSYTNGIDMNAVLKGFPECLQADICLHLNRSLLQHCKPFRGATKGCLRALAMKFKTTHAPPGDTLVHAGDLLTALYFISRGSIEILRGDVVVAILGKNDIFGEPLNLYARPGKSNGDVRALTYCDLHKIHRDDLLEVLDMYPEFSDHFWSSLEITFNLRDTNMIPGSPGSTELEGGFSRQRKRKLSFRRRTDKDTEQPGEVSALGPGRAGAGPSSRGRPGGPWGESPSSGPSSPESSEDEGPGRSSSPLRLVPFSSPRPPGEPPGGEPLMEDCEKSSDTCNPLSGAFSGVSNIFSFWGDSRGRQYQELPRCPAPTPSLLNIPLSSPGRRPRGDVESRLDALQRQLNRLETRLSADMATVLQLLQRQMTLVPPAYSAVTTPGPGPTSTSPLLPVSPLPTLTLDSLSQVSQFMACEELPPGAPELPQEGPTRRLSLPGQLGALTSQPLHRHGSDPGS

[6] = biological target: Sigma intracellular receptor 2 (Homo sapiens, UniProt Q5BJF2); experiment: Binding affinity to Sigma 2-receptor (unknown origin)
Sigma intracellular receptor 2, sequence (Q5BJF2 whole entry): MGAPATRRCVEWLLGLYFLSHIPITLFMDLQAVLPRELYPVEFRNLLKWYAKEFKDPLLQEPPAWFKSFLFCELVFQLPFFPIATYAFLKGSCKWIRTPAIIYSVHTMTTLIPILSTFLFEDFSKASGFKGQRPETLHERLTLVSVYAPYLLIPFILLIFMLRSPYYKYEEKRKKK

[7] = Cognitive enhancing effect in transgenic hAPP Swe/Ldn mouse assessed as swimming length measured after 3 days by Morris Water maze method (reference value: 2854 +/-267 cm); format: ADME; conditions: buffer, 72 h, time 3 day
[8] = Cognitive enhancing effect in non-transgenic mouse assessed as swimming length measured after 4 days by Morris Water maze method (reference value: 1797 +/-219 cm); format: ADME; conditions: buffer, 96 h, time 4 day
[9] = Cognitive enhancing effect in non-transgenic mouse assessed as swimming length measured after 2 day by Morris Water maze method (reference value: 2666 +/-294 cm); format: ADME; conditions: buffer, 48 h
[10] = Cognitive enhancing effect in non-transgenic mouse assessed as swimming length measured after 3 days by Morris Water maze method (reference value: 2173 +/-213 cm); format: ADME; conditions: buffer, 72 h, time 3 day
[11] = Reversal of amyloid beta oligomer-induced vesicular membrane trafficking in Sprague-Dawley rat neurons at 1 uM pretreated with amyloid beta oligomer for 1 hr followed by compound treatment by ELISA relative to control; format: functional; conditions: Neuron
[12] = Cognitive enhancing effect in non-transgenic mouse assessed as restoration of freezing time measured by Contextual fear conditioning test (reference value: 52 +/-5%); format: ADME
[13] = Prevention of vesicular membrane trafficking in Sprague-Dawley rat neurons assessed as inhibition of amyloid beta oligomer binding to […] receptor pretreated with compounds followed by amyloid beta oligomer challenge and measured after 1 hr by ELISA; format: functional, tissue-based; conditions: neuron
[14] = Cognitive enhancing effect in transgenic hAPP Swe/Ldn mouse assessed as swimming length measured after 1 day by Morris Water maze method (reference value: 3518 +/-138 cm); format: ADME; conditions: buffer, 24 h
[15] = Prevention of vesicular membrane trafficking in Sprague-Dawley rat neurons assessed as inhibition of amyloid beta oligomer binding to […] receptor at 10 uM pretreated with compounds followed by amyloid beta oligomer challenge and measured after 1 hr by ELISA relative to control; format: functional; conditions: Neuron
[16] = Improvement in learning and spatial memory in transgenic hAPP Swe/Ldn mouse assessed as spontaneous alteration measured by Y-maze method (reference value: 56.1 +/-2.8%); format: ADME
[17] = Efflux ratio of apparent permeability from basolateral to apical membrane over apical to basolateral membrane in human Caco2 cells; format: ADME, cell-based; conditions: Caco-2
[18] = Unbound brain-to-plasma concentration ratio measured after 24 hrs; format: ADME, cell-free; conditions: brain and plasma, read-out: K(p,uu,brain)
[19] = Reversal of amyloid beta oligomer-induced vesicular membrane trafficking in Sprague-Dawley rat neurons pretreated with amyloid beta oligomer for 1 hr followed by compound treatment by ELISA; format: functional, tissue-based; conditions: neuron
[20] = Cognitive enhancing effect in transgenic hAPP Swe/Ldn mouse assessed as swimming length measured after 4 days by Morris Water maze method (reference value: 2426 +/-287 cm); format: ADME; conditions: buffer, 96 h, time 4 day
[21] = Free drug level in brain; format: ADME, tissue-based
[22] = Free drug level in plasma; format: ADME, cell-free
[23] = Cognitive enhancing effect in transgenic hAPP Swe/Ldn mouse assessed as swimming length measured after 2 day by Morris Water maze method (reference value: 3252 +/-329 cm); format: ADME; conditions: buffer, 48 h
[24] = Improvement in learning and spatial memory in non-transgenic mouse assessed as spontaneous alteration measured by Y-maze method (reference value: 62.6 +/-3.7%); format: ADME
[25] = Cognitive enhancing effect in non-transgenic mouse assessed as swimming length measured after 1 day by Morris Water maze method (reference value: 3791 +/-150 cm); format: ADME; conditions: buffer, 24 h
[26] = Cognitive enhancing effect in transgenic hAPP Swe/Ldn mouse assessed as restoration of freezing time measured by Contextual fear conditioning test (reference value: 32 +/-6%); format: ADME
[27] = tested on: Mus musculus; experiment: Induction of amyloid beta oligomer release in interstitial brain fluid in iv dosed transgenic hAPP Swe/Ldn mouse; format: functional, organism-based
Outline: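 Compound given intravenously to live transgenic mice. Microelectrodes coated with antibodies to total Aβ or to Aβ oligomers were inserted into the brain, and soluble Aβ in interstitial fluid was measured minute by minute.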

Structure (SMILES): C[C@H](CCc1ccc(Cl)cc1)NCc1ccc(C(F)(F)F)cc1
Kp at 24 h [1]: 2 | Activity [3]: 5.7 µM | half-life [4]: 27 min | EC50 [5]: 780 nM

Structure (SMILES): COc1cc(CCC(C)NCc2ccc(C(F)(F)F)cc2)ccc1O (configuration not stated)
Activity [3]: 2.2 µM

Structure (SMILES): C[C@H](CCc1ccc(Cl)c(Cl)c1)NCc1ccc(C(F)(F)F)cc1
Kp at 24 h [1]: 8.2 | Activity [3]: 2 µM | half-life [4]: 33 min | EC50 [5]: 4400 nM

Structure (SMILES): C[C@@H](CCc1ccc(Cl)c(Cl)c1)NCc1ccc(C(F)(F)F)cc1
Activity [3]: 11.7 µM | half-life [4]: 53 min | EC50 [5]: 1100 nM | Ki [6]: 120 nM

Second part, led by results:

Kp at 24 h [1]: 5.4 | Kp [2]: 5.64 | half-life [4]: 4 min | Ki [6]: 11 nM
Structure (SMILES): CC(C)Oc1cc(CCC(C)(C)N2Cc3cccc(F)c3C2)ccc1O
Activity [3]: 0.25 µM | EC50 [5]: 9600 nM

Kp at 24 h [1]: 5.7 | Activity [7]: 1987 cm | Activity [8]: 2008 cm | Activity [9]: 2739 cm | Kp [2]: 2.51 | Activity [10]: 2262 cm | Activity [12]: 51% | EC50 [13]: 6800 nM | half-life [4]: 45 min | Activity [14]: 3230 cm | Activity [16]: 58.5% | Ki [6]: 8.5 nM | efflux ratio [17]: 0.95 | Kp uu at 24 h [18]: 6.75 | EC50 [19]: 358 nM | Activity [20]: 1611 cm | fraction unbound [21]: 0.13 | fraction unbound [22]: 0.05 | Activity [23]: 2332 cm | Activity [24]: 65.3% | Activity [25]: 3317 cm | Activity [26]: 45%
Structure (SMILES): CC(C)(C)Oc1cc(CCC(C)(C)N2Cc3ccc(S(C)(=O)=O)cc3C2)ccc1O
Activity [3]: 0.31 µM | inhibition at 1 µM [11]: 88% | EC50 [5]: 26000 nM | inhibition at 10 µM [15]: 71% | Activity [27]: Active

half-life [4]: 16 min
Structure (SMILES): COc1cc(CC[C@@H](C)N2Cc3cccc(F)c3C2)ccc1O
Activity [3]: 0.25 µM

half-life [4]: 61 min | Ki [6]: 0.44 nM
Structure (SMILES): COc1cc2c(cc1OC)CN([C@H](C)CCc1ccc(Cl)c(Cl)c1)C2
Activity [3]: 0.7 µM | EC50 [5]: 290 nM
